The values below come from ChEMBL document CHEMBL1649514, “AmpDI is involved in expression of the chromosomal L1 and L2 beta-lactamases of Stenotrophomonas maltophilia” (2009).

Converted amounts (≈) assume the structure as drawn.

Common to all, as to format: functional
For assay [1], the system named is Stenotrophomonas maltophilia. The experiment in a line: Antimicrobial activity against Stenotrophomonas maltophilia KJ by twofold serial agar dilution method. The method, boiled down: (§1)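 MICs by standard twofold serial agar dilution following CLSI guidelines, done in triplicate. Strains were wild-type clinical isolate KJ, which produces L1 and L2 β-lactamases, and its isogenic ampDI, ampDII and ampDI/ampDII deletion mutants. For cefepime, imipenem and meropenem, MICs were instead read from Etest strips per the manufacturer's instructions.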
On the technique in general: In agar dilution, organisms are placed on agar that contains the substance at set levels.

Assay [2] has as its system Stenotrophomonas maltophilia. The experiment in a line: Antimicrobial activity against ampD1-deficient Stenotrophomonas maltophilia KJ by twofold serial agar dilution method. The method, boiled down: as §1
The subject of assay [3] is Stenotrophomonas maltophilia. Kind of assay: Antimicrobial activity against ampD2-deficient Stenotrophomonas maltophilia KJ by twofold serial agar dilution method. The method, boiled down:
as §1

The subject of assay [4] is Stenotrophomonas maltophilia. Kind of assay: Antimicrobial activity against ampD1-, ampD2-deficient Stenotrophomonas maltophilia KJ by twofold serial agar dilution method. The method, boiled down:
as §1

By MIC is commonly meant the lowest concentration found to suppress growth. Regarding `C[C@@H](O)[C@H]1C(=O)N2C(C(=O)O)=C(SCCNC=N)C[C@H]12` [IMIPENEM ANHYDROUS], the MIC in assay [1], in assay [2], in assay [3] and in assay [4] was greater than 32 µg/mL throughout.

Take `C[C@@H](O)[C@H]1C(=O)N2C(C(=O)O)=C(S[C@@H]3CN[C@H](C(=O)N(C)C)C3)[C@H](C)[C@H]12` [MEROPENEM]: the MIC in assay [1], in assay [2], in assay [3] and in assay [4] was greater than 32 µg/mL in each case.

Turning to `CC1(C)S[C@@H]2[C@H](NC(=O)C(C(=O)O)c3ccccc3)C(=O)N2[C@H]1C(=O)O` (stereo partly specified) [CARBENICILLIN], the MIC in assay [1], in assay [2], in assay [3] and in assay [4] was 1020 µg/mL (≈ 2710 µM) throughout.

Turning to `CO/N=C(\C(=O)N[C@@H]1C(=O)N2C(C(=O)[O-])=C(C[N+]3(C)CCCC3)CS[C@H]12)c1csc(N)n1` [CEFEPIME], the MIC in assay [1] is 64 µg/mL (≈ 133 µM); in assay [2] it was 96 µg/mL (≈ 200 µM); in assay [3], 64 µg/mL (≈ 133 µM); in assay [4], 96 µg/mL (≈ 200 µM).

As to `CO/N=C(\C(=O)N[C@@H]1C(=O)N2C(C(=O)O)=C(COC(N)=O)CS[C@H]12)c1ccco1` [CEFUROXIME], the MIC in assay [1], in assay [2], in assay [3] and in assay [4] was 2050 µg/mL (≈ 4830 µM) in each case.

Regarding `CO/N=C(\C(=O)N[C@@H]1C(=O)N2C(C(=O)O)=C(CSc3nc(=O)c(O)nn3C)CS[C@H]12)c1csc(N)n1` [CEFTRIAXONE], the minimal inhibitory concentration (MIC) in assay [1], in assay [2], in assay [3] and in assay [4] was 256 µg/mL (≈ 462 µM) in each case.

As to `C[C@H]1[C@H](NC(=O)/C(=N\OC(C)(C)C(=O)O)c2csc(N)n2)C(=O)N1S(=O)(=O)O` [AZTREONAM], the MIC in assay [1], in assay [2], in assay [3] and in assay [4] was greater than 2050 µg/mL in each case.

`CCN1CCN(C(=O)N[C@@H](C(=O)N[C@@H]2C(=O)N3[C@@H]2SC(C)(C)[C@@H]3C(=O)O)c2ccccc2)C(=O)C1=O` [PIPERACILLIN]: the MIC in assay [1], in assay [2], in assay [3] and in assay [4] was 1020 µg/mL (≈ 1980 µM) each time.

For the molecule `CO[C@@]1(NC(=O)Cc2cccs2)C(=O)N2C(C(=O)O)=C(COC(N)=O)CS[C@@H]21` [CEFOXITIN], the minimal inhibitory concentration (MIC) in assay [1], in assay [2], in assay [3] and in assay [4] was 1020 µg/mL (≈ 2400 µM) in each case.
